Measured values from ChEMBL document CHEMBL1133812, “Small molecule somatostatin receptor subtype-2 antagonists” (Bioorg Med Chem Lett, 2001).
Where a SMILES comes first, the peptide text is derived from it. [ ]: non-standard residue; d: D form. The star is where a group is joined. Phe(3-F) = N[C@@H](Cc1cccc(F)c1)C(=O)O; Tos = Cc1ccc(S(=O)(=O)*)cc1

Legend:
[1] = target: Somatostatin receptor type 2 (Homo sapiens, UniProt P30874); assay: Antagonistic activity towards sst2 receptor in GH4C1 cells a concentration of 1-2 x 10e6/mL incubated for 20 minutes; assay type: functional, cell-based, GH4-C1
In short: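 GH4C1 pituitary cells (1–2×10⁶/mL) exposed to compound dose-titrations with 100 nM VIP plus 10 nM somatostatin 14, 20 min at 37 °C. cAMP content read against cAMP standards in adenylyl cyclase activation plates. Antagonism scored as a cAMP rise over VIP+somatostatin control wells. Values from single experiments or means of 2–4 replicate experiments.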

[2] = target: Somatostatin receptor type 2 (Sus scrofa); assay: Inhibitory concentration towards binding of sst2 receptor using [125I]somatostatin as radioligand in Neuro2A cells

Sequence of Somatostatin receptor type 2 (P30874 whole entry): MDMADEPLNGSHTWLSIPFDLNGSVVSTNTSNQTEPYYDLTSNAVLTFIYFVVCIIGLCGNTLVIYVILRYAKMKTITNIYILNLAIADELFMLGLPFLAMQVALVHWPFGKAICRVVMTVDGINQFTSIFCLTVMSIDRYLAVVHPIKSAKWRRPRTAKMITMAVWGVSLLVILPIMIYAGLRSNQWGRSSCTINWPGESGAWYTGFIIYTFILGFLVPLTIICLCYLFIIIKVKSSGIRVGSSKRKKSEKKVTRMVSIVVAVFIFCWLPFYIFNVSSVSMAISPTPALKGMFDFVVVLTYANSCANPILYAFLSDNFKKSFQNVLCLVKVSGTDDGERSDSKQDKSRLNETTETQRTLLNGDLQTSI

| IC50 [1] | IC50 [2] | IC50 ([1]; gh4-c1) | IC50 ([2]; neuro2a) | SMILES |
| --- | --- | --- | --- | --- |
| 29 nM | 2.9 nM | – | – | CC(C)(C)OC(=O)[C@H](CCCCN)NC(=O)[C@@H](Cc1c[nH]c2ccccc12)NC(=O)N1CCN(S(=O)(=O)c2ccccc2)CC1 |
| 1200 nM | 85 nM | – | – | CC(C)(C)OC(=O)[C@H](CCCCN)NC(=O)[C@H](Cc1c[nH]c2ccccc12)NC(=O)c1ccc(-c2ccccc2)cc1 |
| 6.5 nM | 0.26 nM | – | – | CC(C)(C)OC(=O)[C@H](CCCCN)NC(=O)[C@@H](Cc1c[nH]c2ccccc12)NC(=O)N1CCC(n2c(=O)[nH]c3ccccc32)CC1 |
| 7700 nM | 9.2 nM | – | – | Cc1ccc(S(=O)(=O)N2CCN(C(=O)N[C@H](Cc3c[nH]c4ccccc34)C(=O)N[C@@H](CCCCN)C(=O)OC(C)(C)C)CC2)cc1 |
| 6500 nM | > 2000 nM | – | – | COC(=O)[C@H](CCCN=C(N)N)NC(=O)[C@H](Cc1cccc(F)c1)NS(=O)(=O)c1ccc(C)cc1 (Tos-[Phe(3-F)]-Arg-OMe) |
| 67 nM | 4.4 nM | – | – | Cc1ccc(C(=O)N2CCN(C(=O)N[C@H](Cc3c[nH]c4ccccc34)C(=O)N[C@@H](CCCCN)C(=O)OC(C)(C)C)CC2)cc1 |
| – | – | 270 nM | 4.1 nM | CC(C)(C)C1N[C@H](C(=O)NC(Cc2cccc3ccccc23)C(N)=O)CSSC[C@@H](NC(=O)C(N)Cc2cccc(F)c2)C(=O)NC(Cc2cccnc2)C(=O)N[C@@H](Cc2c[nH]c3ccccc23)C(=O)N[C@@H](CCCCN)C1=O (stereo partly drawn) |
| 120 nM | 3.2 nM | – | – | CC(C)(C)OC(=O)[C@H](CCCCN)NC(=O)[C@@H](Cc1c[nH]c2ccccc12)NC(=O)C1CCN(S(=O)(=O)c2ccccc2)CC1 |
| 1600 nM | 6.9 nM | – | – | CC(C)(C)OC(=O)[C@H](CCCCN)NC(=O)[C@@H](Cc1c[nH]c2ccccc12)NC(=O)N1CCN(C(=O)c2ccccc2)CC1 |
